Measurements taken from ChEMBL document CHEMBL4715793 (J Med Chem, 2016).
Calls of active or inactive are those of the source. The rule behind the calls is not given here.

Key:
Hepatitis C virus [1] = assay: Antiviral activity against HCV J6/JFH/JC1 harboring S282T mutant infected in human Huh7.5 cells assessed as inhibition of viral replication measured after 72 hrs by qRT-PCR analysis; format: functional, organism-based, Hepacivirus hominis; conditions: J6/JFH/JC1, Huh7.5, 72 h
Hepatitis C virus [2] = assay: Synergistic antiviral activity against HCV J6/JFH/JC1 infected in human HuH7.5 cells assessed as inhibition of viral protein levels at 6.25 uM in presence of sofosbuvir measured after 72 hrs by western blot analysis; format: functional, organism-based; conditions: Hepacivirus hominis
Method in brief: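 Huh7.5 cells infected with HCV (45 IU/cell) and simultaneously treated with compound (6.25 μM) alone, DAA alone, or both. […] Intracellular protein analysed by Western blot at 72 h. At least triplicate, mean ± SD, Student's t test.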

[3] = Selectivity index, ratio of CC50 for cytotoxicity against human Huh7.5 cells assessed as reduction in cell viability incubated for 72 hrs by MTT assay to EC50 for antiviral activity against HCV genotype 2a J6/JFH/JC1 infected in human Huh7.5 cells assessed as reduction in viral RNA levels measured after 72 hrs by qRT-PCR analysis; format: toxicity, cell-based; conditions: read-out: Ratio CC50/EC50
Huh7.5 = assay: Effect on CD36 expression level in human Huh7.5 cells at 6.25 to 25 uM by Western blot analysis; format: functional, cell-based; conditions: dose 6.25-25 µM
[4] = target: T1, Chondroitin sulfate N-acetylgalactosaminyltransferase 1 (Homo sapiens) (UniProt Q8TDX6); assay: Destabilization of CSGalNacT-1 in human Huh7.5 cells assessed as down regulation of CSGalNacT-1 protein levels at 25 uM measured after 24 hrs in presence of protease inhibitor MG132 by Western blot analysis; format: cell-based
T1 sequence (whole entry): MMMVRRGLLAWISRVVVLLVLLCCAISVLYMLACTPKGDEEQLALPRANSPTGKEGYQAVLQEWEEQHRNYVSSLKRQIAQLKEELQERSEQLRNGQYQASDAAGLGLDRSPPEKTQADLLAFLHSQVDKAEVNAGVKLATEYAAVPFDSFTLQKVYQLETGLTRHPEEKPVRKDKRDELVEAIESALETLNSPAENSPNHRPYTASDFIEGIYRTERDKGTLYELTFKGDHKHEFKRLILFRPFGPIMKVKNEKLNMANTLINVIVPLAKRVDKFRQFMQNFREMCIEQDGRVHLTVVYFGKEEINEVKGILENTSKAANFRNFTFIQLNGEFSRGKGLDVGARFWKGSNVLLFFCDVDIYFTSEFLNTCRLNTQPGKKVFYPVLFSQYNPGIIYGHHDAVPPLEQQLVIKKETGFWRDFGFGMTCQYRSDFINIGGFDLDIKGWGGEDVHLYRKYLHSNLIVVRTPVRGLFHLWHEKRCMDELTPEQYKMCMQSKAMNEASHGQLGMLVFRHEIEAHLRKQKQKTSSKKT
Method in brief: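 Huh7.5 cells cotreated with compound (25 μM) and proteasome inhibitor MG132 (1 μM). Cells given compound alone or MG132 alone served as controls. After 24 h, total intracellular protein extracted and CSGalNAcT-1 detected by Western blot.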

Hepatitis C virus [5] = assay: Antiviral activity against HCV subgenomic replicon harboring I377-3'del.S infected in human GS4.3 cells assessed as inhibition of viral replication at 0.23 to 18.52 uM after 72 hrs by qRT-PCR analysis; format: functional, organism-based; conditions: Hepacivirus hominis, Liver, dose 0.23-18.52 µM
Method in brief: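 GS4.3 cells (Huh7 carrying HCV subgenomic replicon I377-3′del.S) seeded at 3 × 10^4/cm2, after 24 h treated with compound or solvent control. After 72 h intracellular RNA extracted and replicon RNA measured by qRT-PCR. Cytotoxicity checked by MTT at 72 h.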

Hepatitis C virus [6] = assay: Antiviral activity against HCV J6/JFH/JC1 harboring A156T mutant infected in human Huh7.5 cells assessed as inhibition of viral replication measured after 72 hrs by qRT-PCR analysis; format: functional, organism-based, Hepacivirus hominis; conditions: J6/JFH/JC1, Huh7.5, 72 h
Hepatitis C virus [7] = assay: Synergistic antiviral activity against HCV J6/JFH/JC1 infected in human HuH7.5 cells assessed as combination index measured after 72 hrs in presence of simeprevir by Chou-Talalay method; format: functional, Hepacivirus hominis
[8] = Cytotoxicity against human Huh7.5 cells assessed as reduction in cell viability incubated for 72 hrs by MTT assay; format: cell-based
Method in brief: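 Huh7.5 cells seeded at 3 × 10^4/cm2, grown 24 h, then exposed to compound for 72 h. Viability read by MTT assay. CC50 by Reed & Muench method, mean ± SD from three independent experiments.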

In the case of `COc1cc(/C=C/c2ccccc2)c(C(=O)O)c(O)c1CC=C(C)C`, the EC50 (Hepatitis C virus [1]) is reported as 8.59 µM, the Activity (Hepatitis C virus [2]) is reported as “Active” and the selectivity ratio at 72 h [3] is reported as 40. For the same compound, the Activity (Huh7.5) was “inactive”, the Activity [4] was “inactive” and the Activity (Hepatitis C virus [5]) was “inactive”. The EC50 (Hepatitis C virus [6]) was 6.44 µM, the CI (Hepatitis C virus [7]) was 0.953 and the CC50 at 72 h [8] was 91 µM.
